From PubChem BioAssay
Most compounds without a hit are left out; they make up all but 2% or so of the library.
MC4R antag cAMP = blocks human MC4R cAMP signaling; inhibition, % at 6.5 µM; P32245; MC4R-expressing cells, MTII-stimulated cAMP, LANCE TR-FRET; AID 540295; hit rate 0.48% among 360,000;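 active means inhibition above its plate's cutoff, the mean of tested wells on that plate plus 3 SD, cut at about 29% in these data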;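 further: 0% = Melanotan II alone and 100% = Melanotan II plus saturating MCL0020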
Target sequence (P32245 whole entry, looked up): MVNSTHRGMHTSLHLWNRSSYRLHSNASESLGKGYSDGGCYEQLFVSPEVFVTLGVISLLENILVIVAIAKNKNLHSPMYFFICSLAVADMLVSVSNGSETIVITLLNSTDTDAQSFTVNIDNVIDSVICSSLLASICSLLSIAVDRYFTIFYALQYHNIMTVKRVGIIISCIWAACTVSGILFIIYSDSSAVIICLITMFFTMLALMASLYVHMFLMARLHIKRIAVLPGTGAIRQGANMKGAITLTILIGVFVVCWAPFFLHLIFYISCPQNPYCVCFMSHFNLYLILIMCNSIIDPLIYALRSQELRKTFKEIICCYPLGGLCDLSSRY
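system = U2OS cells with stable human MC4R expression | also added = Melanotan II challenge after compound preincubation | dosing = one concentration, 6.5 µM nominal | incubation = compound 30 min, challenge 1 h, detection 1 h | measured by = TR-FRET with Eu-cAMP and labeled anti-cAMP, 671 nm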
MC4R barr agon = agonists of human melanocortin 4 receptor (MC4R) beta-arrestin. P32245. U2OS MC4R beta-arrestin complementation, luminescence; percent of melanotan II response, DMSO zero. activation, % at 8.9 µM. hit rate 0.98% among 360,000. AID 540308;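 active means activation above a per-plate cutoff, the mean activation of sample wells on that plate plus 3 SD, cut at about 8% in these data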
UPR XBP1 act = activators of adaptive arm of unfolded protein response (XBP1); CHO-XBP1 luciferase reporter, IRE1-XBP1 UPR activation, luminescence; percent of tunicamycin response, DMSO as zero; AID 463104; hit rate 0.33% among 330,000; activation, % at 20 µM;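 active means versus positive control, 20 µM dose yields 30% or more activation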;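 further: 100% = tunicamycin at 10 µg/mL and 0% = DMSO only wells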
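Material: IRE1-XBP1 luciferase reporter CHO line / Quantity: one thousand reporter cells per well / Buffer or medium: F12 with 10% serum / Compound: 20 µM single concentration, DMSO 1% / Times: 6 h treatment, 37 °C / Detection: Steady-Glo luciferase glow luminescence, 10 min after reagent addition / Benchmarks: tunicamycin high, DMSO low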
Bfl-1 A1 inh = inhibitors of the anti-apoptotic protein A1, read as caspase activation; hit rate 0.066% among 330,000; caspase activation, % (concentration not given with the values); MEF A1-2A-BIM cells, Caspase-Glo 3/7 luminescence, 3 h; percent of clofoctol response, vehicle zero;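 active means over half of replicate activation scores above 10%, or exactly half above 10 with the replicate mean above 10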
UPR CHOP act = activators of apoptotic arm of unfolded protein response (CHOP); CHO-CHOP luciferase reporter, UPR activation, luminescence; percent of tunicamycin response over DMSO baseline; activation, % at 10 µM; hit rate 0.34% among 330,000;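 active means at 10 µM dose, activation of 40% or more, normalized to positive control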;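 further: 100% = tunicamycin at 10 µg/mL and 0% = DMSO alone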
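System: CHO CHOP reporter cells. Amount: 500 cells per well. Buffer or medium: F12 medium, 10% FBS. Compound dosing: one dose, 10 µM in 0.5% DMSO. Incubation: 6 h compound exposure at 37 °C after overnight seeding. Technique: Steady-Glo luciferase luminescence. Benchmarks: tunicamycin and DMSO controls.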
UPR CHOP confirm = confirmation of apoptotic unfolded protein response (CHOP) activators | AID 463112 | shares compounds with UPR CHOP act | CHO-CHOP cells, CHOP-luciferase reporter luminescence; percent of tunicamycin response, DMSO as zero | hit rate 64% among 1,000 | activation, % at 10 µM; in the data active means activation above about 33%;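 further: 0% = DMSO wells and 100% = tunicamycin 10 µg/mL wells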
UPR XBP1 confirm = adaptive UPR (XBP1) activation, confirmed | shares compounds with UPR XBP1 act | CHO-XBP1 IRE1-XBP1 luciferase reporter, luminescence | activation, % at 20 µM | hit rate 63% among 1,000 | AID 485299;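 active means reporter signal at least 30% of the positive control's activation in two or more of four replicate wells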;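 further: plate controls were DMSO negative control for no effect and tunicamycin 10 µg/mL positive control for full effect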
* = called active by the depositor; · = no result shown.

SMILES | MC4R antag cAMP | MC4R barr agon | UPR XBP1 act | Bfl-1 A1 inh | UPR CHOP act | UPR CHOP confirm | others
Cc1cc(NC(=O)c2cc(-c3ccccn3)nc3ccc(Br)cc23)no1 | -2 | 4 | 34* | 1 | 58* | 61* | UPR XBP1 confirm=33*
CCCOc1ccc(F)cc1-c1cc(C(=O)Nc2ccccc2)[nH]n1 | 2 | 3 | · | · | · | ·
O=[N+]([O-])c1cc(-c2nnc(C34CC5CC(CC(C5)C3)C4)o2)cc([N+](=O)[O-])c1 | 16 | -2 | 8 | 0 | 137* | 20
O=C(c1cc(Cl)cc(Cl)c1)N1CCC2CC1c1cc(N3CCCCC3)ccc12 (centres undefined) | 8 | -1 | · | · | · | ·
COc1ccc(CC(=O)Nc2ccc(-c3noc(-c4ccc(Cl)cc4)n3)cc2)cc1 | 3 | 7 | 76* | 0 | 79* | 13 | UPR XBP1 confirm=22
Cc1ccc2nc(-c3ccc(NC(=S)NC4CC(C)(C)NC(C)(C)C4)cc3)sc2c1 | 18 | 5 | 49* | 0 | 60* | 63* | UPR XBP1 confirm=61*
O=C1ON=C(c2ccc(Cl)cc2)/C1=C/c1ccc(O)cc1 | · | · | -2 | 4 | 107* | 21
Cc1ccc(C(=O)C(C(=O)/C=C/c2ccccc2)=C2SCCCS2)cc1 | -1 | -3 | 30* | 1 | 75* | 96* | UPR XBP1 confirm=39*
Cc1onc(-c2c(F)cccc2Cl)c1C(=O)Nc1nccs1 | 9 | -2 | 0 | 0 | -2 | ·
Cc1ccc(-n2nc3cc(C)c(NC(=S)NC(=O)/C=C/c4ccco4)cc3n2)cc1 | 11 | 2 | 56* | -2 | 65* | 128* | UPR XBP1 confirm=114*
Cn1nc(C(C)(C)C)cc1C(=O)N1CCCCC1c1cc(C(=O)Nc2ccc3c(c2)OCO3)no1 (centres undefined) | 8 | -1 | · | · | · | ·
Cc1cc(C(=O)Cn2ncc(Cl)c(Cl)c2=O)c(C)n1CC(F)(F)F | 17 | 0 | 2 | 1 | 96* | 62*
COc1ccc(/C=c2\s/c(=C(/C#N)C(=O)NCc3ccco3)n(-c3ccccc3)c2=O)cc1 | 13 | -1 | 38* | -1 | 43* | 8 | UPR XBP1 confirm=43*
C/C(=N\NC(=O)c1ccncc1)c1cc2ccccc2o1 | 2 | 0 | 2 | 0 | 115* | 1
CCOC(=O)c1c(C)[nH]c(C(=O)COC(=O)c2c(CC)noc2C)c1C | -3 | -3 | 1 | · | 1 | ·
Cc1ccc(C)c(NS(=O)(=O)c2ccc(-n3cccn3)cc2)c1 | 3 | 0 | · | · | · | ·
CCOC(=O)/C=c1\s/c(=C\c2ccc3cc(OC)ccc3c2)c(=O)n1CC(=O)NCC1CCCO1 (centres undefined) | 0 | -2 | 371* | 3 | 86* | 131* | UPR XBP1 confirm=580*
COc1ccccc1NS(=O)(=O)c1ccc2ccccc2c1 | 5 | 3 | -4 | 0 | 3 | ·
O=C1C(CSCc2ccccc2)NC(=S)N1c1ccccc1 (centres undefined) | -14 | -3 | 1 | -1 | 52* | 34*
Cc1nc2ccc(NC(=O)[C@@H](NC(=O)c3c(F)cccc3F)C(C)C)cc2s1 | 1 | 0 | 0 | -1 | 5 | ·
CCN(CC)c1ccc(C(=O)OCc2cc(=O)oc3cc(O)ccc23)cc1 | 0 | 8 | 78* | -1 | 54* | 22
O=C(CCl)N=c1sccn1Cc1cccc2ccccc12 | 14 | 7 | · | · | · | ·
CCCCN1CC(C)(C)[C@H](CC(=O)NC)C1=O | 2 | -1 | · | · | · | ·
C/C(=N/NC(=O)c1nnn(-c2nonc2N)c1CSc1ccc(C)cc1)c1ccncc1 | 3 | -2 | · | · | · | ·
Cn1c(=O)c2c(SCC(=O)Nc3cccc(F)c3)nc(-c3ccco3)nc2n(C)c1=O | -6 | -2 | 481* | 1 | 158* | 0 | UPR XBP1 confirm=4
SMILES | MC4R antag cAMP | MC4R barr agon | UPR XBP1 act | Bfl-1 A1 inh | UPR CHOP act | UPR CHOP confirm | others
Cc1ccc(S(=O)(=O)N(C)c2ccc(C(=O)NCC(c3ccccc3)N3CCCC3)cc2)cc1 (centres undefined) | 8 | 0 | · | · | · | ·
COc1ccc(OC)c(NC(=O)c2ccc3c(=O)n(CCc4ccccc4)c(=S)[nH]c3c2)c1 | 9 | -2 | 36* | 0 | 46* | 7 | UPR XBP1 confirm=16
CC1(C(=O)NS(=O)(=O)c2ccccc2)CCN1C(=O)CCc1ccc(Cl)cc1Cl (centres undefined) | -2 | -1 | · | · | · | ·
Cc1nn(-c2ccccc2)c(C)c1/C=N/NC(=O)CSc1nc2ccccc2c(=O)n1-c1ccc(Br)cc1 | 3 | 1 | 69* | 7.1* | 252* | 60* | UPR XBP1 confirm=111*
Cc1[nH]c2ccccc2c1CN1CCC(Cc2ccccc2)CC1 | -4 | 3 | 33* | 0 | 46* | 47* | UPR XBP1 confirm=21
N#Cc1nc(-c2ccc(OCc3ccccc3)cc2)oc1NCc1cccnc1 | -3 | 2 | 11 | -1 | 1 | ·
NC(=O)c1nsc(C(=O)N(c2cccc(F)c2)C(C(=O)NC2CCCC2)c2ccco2)c1N (centres undefined) | -2 | 8.9* | 0 | 0 | 0 | ·
CCNC(=O)C1(C)CCN(C(=O)c2ccccc2C(F)(F)F)C1 (centres undefined) | -4 | 0 | · | · | · | ·
S=c1[nH]nc(-c2cc(-c3ccccc3)n[nH]2)n1/N=C/C(Br)=C/c1ccccc1 | 6 | 1 | 12 | 0 | 109* | 130*
O=C(Nc1ccc(Br)cc1)c1cc(-c2ccncc2)nc2ccccc12 | 6 | 0 | 122* | 1 | 67* | 29 | UPR XBP1 confirm=105*
CC1CCC/C=C/C(=O)c2c(O)cc(O)cc2CC(=O)O1 (centres undefined) | 15 | -2 | -6 | 0 | 55* | 91*
CCOc1ccc(-c2nnc(SCC(=O)Nc3ccc4c(c3)c3ccccc3n4CC)n2N)cc1 | -6 | 30* | 216* | 2 | 116* | 47* | UPR XBP1 confirm=191*
O=C(N=Nc1c(O)n(Cc2ccccc2)c2ccccc12)c1ccc(O)cc1 | -6 | 2 | 7 | -3 | 6 | ·
CC1([N+](=O)[O-])COC(c2cccc3ccccc23)OC1 (centres undefined) | 8 | -1 | · | · | · | ·
COc1ccc(/C=N/Nc2nc(-c3cccnc3)nc3ccccc23)c(OC)c1 | 4 | 1 | 37* | 1 | 7 | · | UPR XBP1 confirm=15
OC(c1cccc(Cl)c1)c1ncc(-c2ccccc2Cl)[nH]1 (centres undefined) | -13 | 0 | · | · | · | ·
O=C(C#Cc1ccccc1)Nc1cccc(F)c1 | -10 | 0 | 11 | -5 | 29 | ·
